TAAR1 agonist – human TAAR1 agonism; activation, % at 3 µM; 0.99% of 360,000 active; CHO RD-HGA16 TAAR1, Fluo-8 calcium fluorescence; vehicle wells 0%, saturating PEA agonist 100%;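 active = activation above the mean activation of all test compounds in the run plus 3 SD, cut at about 38% in these data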
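System: CHO-derived RD-HGA16 cells with stable Gα16 and human TAAR1 / Times: 17-24 h plating, Fluo-8 75 min 37 °C, 30 min RT / Technique: calcium-sensitive Fluo-8 signal, excitation 470-495, emission 515-575 nm / Measure: % activation relative to PEA EC100 response / Benchmarks: DMSO and PEA EC100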
TAAR1 antagonist – antagonists of human TAAR1. Q96RJ0. CHO RD-HGA16 TAAR1, Fluo-8 calcium fluorescence, antagonist. inhibition, % at 3 µM. 1.5% of 360,000 active;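 active = inhibition above a per-plate cutoff, the mean inhibition of test compounds on that plate plus 3 SD, cut at about 49% in these data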;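 also: 0% = DMSO plus EC80 beta-PEA response and 100% = DMSO alone without agonist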
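Material: RD-HGA16 CHO cells with stable hTAAR1 and Gα16; Dosing: single nominal final test compound concentration of 3 µM; Schedule: seeding 17-24 h prior, 75-min 37 °C, 30-min RT dye loading; Detection: kinetic Fluo-8 calcium fluorescence measurement; Measure: % inhibition from peak post-agonist over basal fluorescence ratio; Benchmarks: vehicle and agonist controls.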
Platelet DG rel – modulates dense granule release in human platelets; AID 1663; 0.22% of 300,000 active; inhibition, %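 (compounds screened at 7.5 µM in platelet-rich plasma)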; human platelet-rich plasma, SFLLRN dense granule ATP release, luminescence;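 active = mean replicate score, as percent of positive control, at or above 50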
VLA-4 inh – inhibition in a human VLA-4 binding assay; P13612; VLA-4 expressing cells, ligand binding flow cytometry; inhibition, % (about 7 µM as worked out from the volumes in the protocol); 0.2% of 330,000 active; AID 2557; in the data active = inhibition above about 50%
Rce1 inh – inhibitors of yeast Ras-converting enzyme | Q03530 | yeast membranes, quenched prenylated peptide cleavage fluorescence | 0.27% of 290,000 active | calls only;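 active = fall in fluorescence gain of 50% or more versus controls, with final raw signal at or below 3038400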;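 also: plate controls were neutral control wells for no effect and wells lacking membranes for full effect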
Starred values were filed as active, the others as inactive; i = inactive; . = no result shown; + = active, no number. Compounds with a hit are over-represented: about 2.6% of the library has one in this group of screens.

SMILES | TAAR1 agonist | TAAR1 antagonist | Platelet DG rel | VLA-4 inh | Rce1 inh
Nn1c(COc2ccccc2F)nnc1SCC(=O)NC1CCCCC1 | -0.5 | -14.3 | -0.5 | 31.5 | i
Cc1oc(-c2cccc3ccccc23)nc1CN1CCN(c2ncnc3ccccc23)CC1 | 11.2 | 57.5* | 1.4 | 32.0 | i
CC(CC(=O)Nc1nnc(CC(C)(C)C)s1)c1ccccc1 (centres undefined) | 1.8 | -14.1 | 0.3 | 25.6 | i
S=C(NCCCCN(Cc1ccc(Cl)cc1)c1ccc(Br)cn1)NCCCc1cnc[nH]1 | 38.0* | 31.0 | . | . | .
NC(Cc1ccc(Cl)cc1)c1csc(Nc2ccc(C(F)(F)F)cn2)n1 (centres undefined) | 45.1* | 33.0 | . | . | .
O=C(CSc1ncc(-c2ccc(F)cc2)n1Cc1ccco1)Nc1nccs1 | 45.7* | 40.0 | -1.5 | -19.1 | i
CCOC(=O)Cn1c(=O)n(Cc2ccco2)c(=O)c2ccc(C(=O)NC3CCCC3)cc21 | -2.4 | -6.2 | 89.6* | -4.5 | i
Cc1ccc(-c2csc3ncnc(N4CCN(C(=O)c5ccccc5)CC4)c23)cc1 | 11.9 | 50.1* | 4.4 | 0.4 | i
COc1ccc(C2=NOC(Cn3nc(-c4ccccc4)cc3C(=O)NCc3ccccc3OC)C2)cc1 (centres undefined) | 6.8 | 33.8 | . | 8.5 | .
CCc1nc2ccc(C(=O)Nc3cc(-c4ccccc4)ccc3OC)cn2c1N(C)Cc1nccs1 | 6.3 | 53.5* | . | . | .
O=C(/C=C/c1ccc(Cl)cc1)N1CCN(c2c(Cl)cccc2[N+](=O)[O-])CC1 | 1.3 | -4.3 | -11.6 | 4.4 | i
COc1cccc(N2CC(C(=O)Nc3nnc(SCC(=O)NCc4ccco4)s3)CC2=O)c1 (centres undefined) | 0.0 | -7.4 | -14.1 | -5.7 | i
CC(C)(C)c1ccc(C(=O)N2CCC(=O)N(C(COCc3ccccc3)Cc3ccccc3)CC2)cc1 (centres undefined) | 14.5 | 73.9* | -1.6 | 17.6 | i
Cc1ccc(S(=O)(=O)NCCc2cn3nc(C)c(C)nc3n2)cc1C | 0.2 | -23.5 | 10.4 | -2.2 | i
O=c1oc(Nc2ccc(F)cc2)nc2ccccc12 | 24.4 | 16.3 | 69.8* | 13.7 | i
COC(=O)[C@@]12C[C@@H](CC(=O)NCc3cccc(C(F)(F)F)c3)C(=O)N(CCc3ccc(OC)c(OC)c3)C1=CCC(C)(C)C2 | 7.7 | 57.6* | . | . | .
C=C[C@]1(C)C=C2C(=O)[C@@]3(O)OC(=O)[C@@]4(CCCC(C)(C)[C@H]34)[C@@]2(O)CC1 | 28.1 | -5.5 | . | . | .
O=C(CCCCC(=O)NN=Cc1ccccc1O)NN=Cc1ccccc1O | 44.3* | 54.4* | . | . | .
COC(=O)C1=C(C)N(Cc2ccc(C(F)(F)F)cc2)C(=NCc2ccccc2C(F)(F)F)NC1c1ccc(C(F)(F)F)cc1 (centres undefined) | 1.9 | -13.4 | . | . | .
O=C(CCC(=O)N(CC(=O)NC1CCCCC1)c1ccc(F)cc1)Nc1ccccn1 | 0.3 | -1.7 | -16.7 | 5.1 | i
CN1C(=O)c2ccc(N3CCCC3)cc2C1=O | 4.2 | -11.9 | 5.4 | -2.8 | i
COc1ccc2[nH]c3c(N4CC(C)OC(C)C4)ncnc3c2c1 (centres undefined) | 4.5 | 8.9 | 0.8 | 21.7 | i
Nc1cc(Cl)ccc1C(=O)OCC(=O)N1CCCC1 | 0.6 | -11.6 | -1.4 | 6.6 | i
CC(=O)Nc1ccc(Nc2ncnc3c2cnn3-c2ccccc2)cc1 | 37.6* | 27.4 | -1.6 | 10.3 | i
COc1ccc(CN2CCN(C(=O)c3ccc(S(=O)(=O)N4CCCCCC4)cc3)CC2)cc1F | 12.4 | 58.2* | . | . | .
SMILES | TAAR1 agonist | TAAR1 antagonist | Platelet DG rel | VLA-4 inh | Rce1 inh
O=C1CCC[C@@H]2Cc3nc4cc5c(cc4cc3[C@@H]3CCN1[C@H]23)OCO5 | 14.7 | 2.8 | . | . | .
Cc1cc(C)cc(C(=O)Nc2ccc(N3CCN(C(=O)c4ccco4)CC3)cc2)c1 | 0.8 | 29.4 | 1.7 | 4.3 | i
O=C(COC(=O)c1cc2ccccc2cc1O)Nc1ccccc1F | 26.2 | 25.0 | . | -1.8 | .
CC(=O)c1ccc(NC(=O)Nc2ccc(Cl)cc2)cc1 | 42.4* | -0.1 | 8.7 | 1.3 | i
COCCNC(=O)c1cc2c(c(-c3cccc(-c4cccc(OC)c4)c3)n1)[C@H](CCO)N(S(=O)C(C)(C)C)C2 (some centres undefined) | 4.5 | 1.2 | . | . | .
COc1ccccc1NC(=O)c1ccc(NC(=O)COC(=O)C(C)C)cc1 | 2.4 | -0.4 | 6.2 | -5.7 | i
Nc1nc(NCc2ccc(Cl)cc2)nc(NCCO)c1[N+](=O)[O-] | 44.8* | -29.9 | 10.1 | 11.3 | .
CCc1ccc(NC(=O)C2(c3ccccc3)CC2(Cl)Cl)cc1 (centres undefined) | 54.5* | 47.1 | 2.0 | 2.5 | i
O=C1Nc2ccccc2N=C(c2ccc3c(c2)OCO3)C1N(CCc1ccccc1)C(=O)CSc1ncccn1 (centres undefined) | 41.3* | 35.0 | . | . | .
CC(=O)OC[C@]12CC[C@H]3[C@@](C)(CC[C@H]4C(C)(C)CCC[C@]34C)[C@@H]1CC(C1=CC(=O)OC1O)O2 (some centres undefined) | 1.1 | 60.4* | . | . | .
CC1Cc2ccccc2N1C(=O)CSc1nc2c(c(=O)n(C)c(=O)n2C)n1Cc1ccccc1 (centres undefined) | 16.9 | 52.2* | -6.4 | -11.7 | i
COc1cc2c(cc1NC(=O)C(C)Sc1ccc(NC(C)=O)cc1)oc1ccccc12 (centres undefined) | 8.9 | 49.8* | -9.3 | 2.2 | i
C[C@H]1CN(S(=O)(=O)C(C)(C)C)[C@@H](CCO)/C1=C\c1ccccc1 | 0.6 | -10.6 | . | . | .
OCCN1CCN(CCSc2ccccc2)CC1 | 7.4 | 10.8 | -6.6 | 8.6 | .
Cc1ccccc1CSCC(=O)c1c(N)n(CC(C)C)c(=O)n(C)c1=O | 29.5 | 40.5 | 13.4 | 0.7 | i
NC(=O)c1ccsc1NC(=O)COC(=O)c1ccc(Cl)c(N)c1 | 13.7 | 52.6* | 3.3 | -10.9 | i
COc1ccccc1NC(=S)NCCc1ccccc1 | 40.2* | -0.4 | 2.6 | -9.3 | i
Cc1ccc2c(c1)C1(OCCO1)C(=O)N2 | 10.3 | 8.2 | -1.4 | -2.8 | i
COc1cc(C(C)=O)ccc1OCC(=O)Nc1ccc(C)c(S(=O)(=O)N2CCCCCC2)c1 | 18.5 | 76.6* | . | -8.6 | .
CO/N=C/c1ccc(N2CCN(C(=O)c3ccc(F)cc3)CC2)c([N+](=O)[O-])c1 | 37.9* | 38.5 | -1.8 | -6.1 | i
O=C1C=C(c2ccc(CO)cc2)C[C@@H](c2ccc(F)cc2)C1 | 3.4 | 12.1 | . | . | .
CC(C)c1ccc(-n2cccc2/C=C2/C(=N)N3C=CSC3=NC2=O)cc1 | 5.2 | 36.6 | -0.7 | -1.8 | i
CC1CCN(S(=O)(=O)c2ccc(C(=O)NCc3ccc4c(c3)OCO4)cc2)CC1 | 17.5 | 57.6* | 0.3 | 16.9 | i
O=C1CCCCN1CCCC(=O)N1CCCC(Nc2ccc(F)c(F)c2)C1 (centres undefined) | -0.4 | -12.5 | -4.8 | 3.7 | i
O=C(O)c1ccsc1Cc1cccs1 | 4.0 | -5.5 | . | . | .
Cc1ccc(C(=O)c2ccccc2C(=O)OCC(=O)N2CCCC2)cc1 | -1.1 | -9.1 | . | 1.5 | .
CC1(C(=O)NS(=O)(=O)C2CC2)CCCN(C(=O)c2ccco2)C1 (centres undefined) | -0.2 | -0.7 | . | . | .
COc1cc(/C=N/NC(=O)c2cccc(NC(=O)c3ccccc3C)c2)ccc1O | 15.3 | 61.3* | 1.4 | -7.8 | i
